Assay results from different studies.
Lines come from different studies, so protocols differ.
BRD1 bromodomain: Bromodomain-containing protein 1, bromodomain (BRD1, Homo sapiens, UniProt O95696)
ESR1: Estrogen receptor (ESR1, Homo sapiens, UniProt P03372)
Abl2: Abl2 (Mus musculus, UniProt Q4JIM5)
Si: Sucrase-isomaltase, intestinal (Si, Rattus norvegicus, UniProt P23739)

C[S+]([O-])c1ccc(-c2nc(-c3ccncc3)c(-c3ccc(F)cc3)[nH]2)cc1 (stereo not drawn) — ΔTm (BRD1 bromodomain; thermal stability, DSF; 10 µM): -0.23 °C
O=C(c1ccc(F)cc1)N(Cc1ccccc1)C1CCCCC1 — inhibition (ESR1; cell-free assay; 10 µM): 32%
CCOCc1nc(O)c(-c2nnc(Cc3ccc(Cl)cn3)o2)c(O)c1-c1c(OC)cccc1OC — kon (Apelin receptor (APLNR, Homo sapiens, UniProt P35414); binding, radioligand): 5.17e+06 M⁻¹ s⁻¹
Cc1cnc(NC2CCOCC2)nc1-n1cnc(C(=O)NC(CN)c2cc(F)cc(Cl)c2)c1 (stereo not drawn) — remaining activity (Abl2; enzyme activity, inhibitor, radiometric; 1 µM): 102%
COc1cc(Cl)c(C(=O)N[C@@H](CN[C@H]2CC[C@@H](N)CC2)Cc2ccc(C#N)cc2)cc1-c1ccc(CN[C@H](C)c2ccc(C)cc2)o1 — remaining activity (Eukaryotic translation initiation factor 2-alpha kinase 1 (EIF2AK1, Homo sapiens, UniProt Q9BQI3); enzyme activity, inhibitor; 1 µM): 93%
Oc1ccc(-c2nc(-c3ccncc3)c(-c3ccc(F)cc3)[nH]2)cc1 — ΔTm (BRD1 bromodomain; thermal stability, DSF; 10 µM): 0.46 °C
O=C(O)C(=O)Cc1ccccc1 — Km (D-dopachrome decarboxylase (Homo sapiens, UniProt P30046); enzyme activity, substrate): 2400 µM
O=c1c(O[C@@H]2O[C@@H](CO)[C@H](O)[C@H]2O)c(-c2ccc(O)c(O)c2)oc2cc(O)cc(O)c12 — inhibition (Si; enzyme activity, inhibitor; 200 µg/mL): 58.3%
CCCc1c(-c2ccc(O)cc2)nn(-c2ccc(O)cc2)c1-c1ccc(O)cc1 — Emax (ESR1; reporter gene, agonist, luciferase; U2OS): 120%
Nc1ncnc2occ(-c3ccc(NC(=O)Nc4cc(C(F)(F)F)ccc4F)cc3)c12 — remaining signal (Serine/threonine-protein kinase RIO2 (RIOK2, Homo sapiens, UniProt Q9BVS4); cell-free assay, inhibitor; 20 µM): 8.5%
Cn1c2c(c3ccc(Cl)c(Cl)c31)C(C#N)C1(CCOCC1)NC2=O (stereo not drawn) — ΔTm (Rhodopsin kinase GRK1 (GRK1, Homo sapiens, UniProt Q15835); thermal stability, DSF; 10 µM): 0.4 °C
O=c1c(O[C@@H]2O[C@H](CO)[C@@H](O)[C@H](O)[C@H]2O)c(-c2ccc(O)c(O)c2)oc2cc(O)cc(O)c12 — inhibition (Si; enzyme activity, inhibitor; 50 µg/mL): 30.8%
Cc1ccc(C(=O)Nc2ccc(CN3CCN(C)CC3)c(C(F)(F)F)c2)cc1C#Cc1cnc2cccnn12 — remaining activity (Hormonally up-regulated neu tumor-associated kinase (HUNK, Homo sapiens, UniProt P57058); enzyme activity, inhibitor; 23.5 nM): 94%
O=C1OC[C@H]2OC(=O)c3cc(O)c(O)c(O)c3-c3c(O)c(O)c(O)c4c3C(=O)O[C@H]([C@H]3OC(=O)c5c-4c(O)c(O)c(O)c5[C@H]3O)[C@@H]2OC(=O)c2cc(O)c(O)c(O)c2-c2c1cc(O)c(O)c2O — inhibition (Si; enzyme activity, inhibitor; 200 µg/mL): 52.8%
CCCOc1ccc(OC)c(F)c1C(=O)c1ccc(C(=O)N[C@@H]2CNC[C@H]2NC(=O)c2ccc3[nH]ncc3c2)cc1 — remaining activity (Abl2; enzyme activity, inhibitor; 10 µM): 87%
